{"data": "Measured values from different studies", "MLNR": "Motilin receptor (MLNR, Homo sapiens, UniProt O43193)", "PTGS2": "Prostaglandin G/H synthase 2 (PTGS2, Ovis aries, UniProt P79208)", "GSK3B": "Glycogen synthase kinase-3 beta (GSK3B, Homo sapiens, UniProt P49841)", "note": "Each line is one published result; the experiments were not run side by side."}
{"Compound": "Oc1cccc(Nc2nc(-c3ccc(F)cc3F)cs2)c1", "target": "MLNR", "assay": "cell-free assay", "setting": "10 µM", "inhibition": "6.5%"}
{"Compound": "O=c1c(O[C@@H]2O[C@H](CO)[C@@H](O)[C@H](O)[C@H]2O)c(-c2ccc(O)cc2)oc2cc(O[C@@H]3O[C@H](CO)[C@@H](O)[C@H](O)[C@H]3O)cc(O)c12", "target": "PTGS2", "assay": "enzyme activity, inhibitor, absorbance", "setting": "50 µM", "inhibition": "54.8%"}
{"Compound": "CC[C@H]1C(=O)OC[C@@H]1Cc1cncn1C.O=[N+]([O-])O", "target": "GSK3B", "assay": "enzyme activity, inhibitor, ADP detection", "setting": "100 µM", "inhibition": "28.2%"}
{"Compound": "CS(=O)(=O)Nc1cccc(-c2csc(NC(=O)CSc3nc4nccnc4c(=O)n3CCc3ccccc3)n2)c1", "target": "Phosphatidylinositol 4-kinase type 2-beta (PI4K2B, Homo sapiens, UniProt Q8TCG2)", "assay": "enzyme activity, inhibitor", "setting": "10 µM", "inhibition": "-5%"}
{"Compound": "O=c1c(O)c(-c2ccc(O)cc2)oc2cc(O)cc(O)c12", "target": "PTGS2", "assay": "enzyme activity, inhibitor, absorbance", "setting": "50 µM", "inhibition": "52.2%"}
{"Compound": "CCN(c1cc(C#CCN2CCOCC2)cc(C(=O)NCc2c(C)cc(C)[nH]c2=O)c1C)[C@H]1CC[C@H](N(C)CCOC)CC1", "target": "Protein arginine N-methyltransferase 8 (PRMT8, Homo sapiens, UniProt Q9NR22)", "assay": "enzyme activity, inhibitor", "setting": "1 µM", "inhibition": "9%"}
{"Compound": "O=c1c(O)c(-c2ccc(O)cc2)oc2cc(O[C@@H]3O[C@H](CO)[C@@H](O)[C@H](O)[C@H]3O)cc(O)c12", "target": "PTGS2", "assay": "enzyme activity, inhibitor, absorbance", "setting": "50 µM", "inhibition": "66.3%"}
{"Compound": "CN(C)C1CCN(CC#Cc2nn(C3CCCC3)c3nc(NCc4ccccc4)ncc23)C1 (stereo not shown)", "target": "Protein-tyrosine kinase 6 (PTK6, Homo sapiens, UniProt Q13882)", "assay": "enzyme activity, inhibitor, FRET", "setting": "10 µM", "inhibition": "6%"}
{"Compound": "O=C1OC(CN2CCOCC2)CN1/N=C/c1ccc([N+](=O)[O-])o1 (stereo not shown)", "target": "GSK3B", "assay": "enzyme activity, inhibitor, ADP detection", "setting": "100 µM", "inhibition": "20.2%"}
{"Compound": "CCN(CC)c1ccc(C2=NNC(=O)CC2C)cc1[N+](=O)[O-] (stereo not shown)", "target": "High affinity cGMP-specific 3',5'-cyclic phosphodiesterase 9A (PDE9A, Homo sapiens, UniProt O76083)", "assay": "enzyme activity, inhibitor", "setting": "0.1 µM", "inhibition": "2%"}
{"Compound": "COc1cc([C@@H]2c3cc4c(cc3[C@@H](O[C@@H]3O[C@@H]5CO[C@@H](C)O[C@H]5[C@H](O)[C@H]3O)[C@H]3COC(=O)[C@H]23)OCO4)cc(OC)c1O", "target": "GSK3B", "assay": "enzyme activity, inhibitor, ADP detection", "setting": "100 µM", "inhibition": "15.4%"}
{"Compound": "O=C(c1ccc(Cl)cc1)N(Cc1ccccc1)C1CCCCC1", "target": "Vasopressin V1a receptor (AVPR1A, Homo sapiens, UniProt P37288)", "assay": "cell-free assay", "setting": "10 µM", "inhibition": "47.7%"}
{"Compound": "Ic1cccc2cnccc12", "target": "Protein mono-ADP-ribosyltransferase PARP11 (PARP11, Homo sapiens, UniProt Q9NR21)", "assay": "enzyme activity, inhibitor", "setting": "10 µM", "inhibition": "26%"}
{"Compound": "COC(=O)C1=C(C#N)NC(C)=C(C(=O)OC(C)C)C1c1cccc([N+](=O)[O-])c1 (stereo not shown)", "target": "GSK3B", "assay": "enzyme activity, inhibitor, ADP detection", "setting": "100 µM", "inhibition": "25.3%"}
{"Compound": "O=c1c(O[C@@H]2O[C@H](CO)[C@@H](O)[C@H](O)[C@H]2O)c(-c2ccc(O)cc2)oc2cc(O)cc(O)c12", "target": "PTGS2", "assay": "enzyme activity, inhibitor, absorbance", "setting": "50 µM", "inhibition": "55.1%"}
{"Compound": "O=C([O-])c1ccccc1-c1c2cc(I)c(=O)c(I)c-2oc2c(I)c([O-])c(I)cc12.[Na+].[Na+]", "target": "GSK3B", "assay": "enzyme activity, inhibitor, ADP detection", "setting": "100 µM", "inhibition": "87.5%"}
{"Compound": "COc1cc(NC(C)=O)c(Cl)cc1C(=O)Nc1nccs1", "target": "MLNR", "assay": "cell-free assay", "setting": "10 µM", "inhibition": "21.6%"}
{"Compound": "CCN1CCN(Cc2ccc(NC(=O)c3ccc(C)c(/C=C/c4cnc5[nH]ccc5c4OC)c3)cc2C(F)(F)F)CC1", "target": "Mitogen-activated protein kinase kinase kinase 5 (MAP3K5, Homo sapiens, UniProt Q99683)", "assay": "target engagement in cells, inhibitor, chemoproteomics", "system": "A-375", "setting": "50 nM", "inhibition": "-33.8%"}
{"Compound": "Cc1c(C(N)=O)cc([N+](=O)[O-])cc1[N+](=O)[O-]", "target": "GSK3B", "assay": "enzyme activity, inhibitor, ADP detection", "setting": "100 µM", "inhibition": "17.1%"}
